Autophagy HCS: alters autophagy in cells; MEF GFP-LC3 puncta imaging; test concentration mostly 10 µM; calls only at 10 µM (by protocol); hit rate 0.98% among 190,000; AID 463193;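 active means percentage of spot-positive cells more than 3 SD above its plate mean, without a fluorescence outlier flag or 80% toxicity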
Lmaj promast: Leishmania major promastigote growth inhibition; Leishmania major promastigotes, resazurin fluorescence viability; inhibition, % at 10 µM; hit rate 9% among 200,000; in the data active means inhibition above about 50%;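 further: promastigotes grown with compound for 44 hours at 28 °C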
Dynein transport: dynein cargo transport inhibition. 3617.4 mouse cells, GR-EGFP nuclear translocation imaging; test concentration mostly 20 µM; stimulated with dexamethasone, 1 µM; stronger effect = lower value. z-score, hits read low. hit rate 0.47% among 220,000;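 active means plate z-score of nuclear minus cytoplasmic receptor signal below a set negative limit, without overly bright fluorescence or cell loss, cut at about -3.5 in these data, passing the limit was not always enough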;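 further: z-score of nuclear minus cytoplasmic ring GR-EGFP intensity difference per well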
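Buffer or medium: Induction medium lacking tetracycline, stripped serum | Also added: Dexamethasone agonist, 1.0 µM final, for 30 min | Timing: 48 h induction, 1 h compound, 30 min dex at 37 °C | Detection: Formaldehyde fixation, Hoechst nuclear stain, 10x automated fluorescence imaging | Measure: Nuclear versus cytoplasmic GR-EGFP signal, averaged per well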
HCT116 bCat-KO: beta-catenin-lacking colon tumor cell growth suppression. HCT116 beta-catenin knockout viability, CellTiter-Glo, 60 h; stronger effect = lower value. viability, % at 10 µM. hit rate 1.5% among 140,000;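 active means viability at or under a set limit, the compound median less 4 SD, cut at about 6% in these data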
PTEN del growth: PTEN-deleted cell growth suppression; HCT116 PTEN-null viability, CellTiter-Glo, 60 h; stronger effect = lower value; viability, % at 10 µM; hit rate 1.2% among 140,000;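 active means viability at or below a set limit, 4 SD under the median of all tested compounds, cut at about 3.7% in these data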;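 further: PTEN knockout HCT116 line with beta catenin targeted HCT116 as companion control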
Each line names hits and unclear results; the compound was inactive in the other large screens. A selection: hits, their analogues and other compounds. The true share with any hit is near 9.2%.

COc1ccc(C2C(C#N)=C(N)OC3=C2C(=O)CC(C)(C)C3)cc1Cn1cc([N+](=O)[O-])cn1 (centres undefined)	none
COc1ccc(C(=O)Nc2ccccc2C(=O)NC(Cc2ccc(O)cc2)C(=O)NNC(=O)c2ccccc2)cc1 (centres undefined)	Lmaj promast 62.3
Cc1cc(C)c2oc(-c3cccc(NC(=O)c4ccc(F)cc4)c3)nc2c1	Lmaj promast 65.3
CCOc1ccc(S(=O)(=O)Nc2ccccc2C(=O)Nc2ccccc2N2CCOCC2)cc1	none
CCOC(=O)c1sc(NC(=O)CSc2n[nH]c(-c3ccncc3)n2)c(C#N)c1C	none
Cn1c(=N)n(CC(=O)c2ccc(Br)s2)c2ccccc21	Lmaj promast 84
COc1ccccc1CC(=O)N1CCN(c2ccc([N+](=O)[O-])cc2)CC1	none (no result: HCT116 bCat-KO, PTEN del growth)
Cc1ccc(NC(=S)NCC(C)CSc2ccc(Cl)cc2)cc1 (centres undefined)	Lmaj promast 59 (no result: HCT116 bCat-KO, PTEN del growth)
Cc1ccc(-c2csc(NC(=O)COC(=O)c3cccc(S(=O)(=O)N4CCOCC4)c3)n2)cc1	none
C#CC[N+](C)(C)CCCCCCCCCCCC	Lmaj promast 100, HCT116 bCat-KO 1.4, PTEN del growth 1.7
CC(C)(C)OC(=O)N1CCC(C(=O)N2CCC[C@H]2C(=O)O)CC1	none
CCCn1nnc(NC(=O)c2cccc(OCC(C)C)c2)n1	none
CC(C)(C)NC(=O)CSc1nc2scc(-c3ccccc3)c2c(=O)[nH]1	none
COc1ccc(-c2csc(NC(=O)c3ccc(OCC(=O)N4CCOCC4)c(OC)c3)n2)cc1	none
CCN1C(=O)c2cccc3c(NC(=O)c4ccc(S(=O)(=O)N5CCOCC5)cc4)ccc1c23	none
CCCCNC(=O)/C(C#N)=C/c1cccnc1	Lmaj promast 93
COC(=O)c1c(N)n(CCCN2CCOCC2)c2nc3ccccc3nc12	none
CC1(C)Cc2ccccc2C(NNC(=O)c2ccccc2)=N1	none (no result: HCT116 bCat-KO, PTEN del growth)
COc1ccc(-n2nc([N+](=O)[O-])c(=NCCc3ccc(OC)c(OC)c3)n2O)cc1	Lmaj promast 94
CCOc1ccc(-n2c(SCc3ccc(C(=O)OC)o3)nc3c(c2=O)SCC3)cc1	Lmaj promast 83
Cc1ccc(SCc2nc(N)nc(Nc3ccccc3C)n2)cc1C	none
CCCCC(=O)NC(=S)NNC(=O)c1ccc(OC)cc1	Lmaj promast 58 (no result: HCT116 bCat-KO, PTEN del growth)
Cc1c(C(O)CN2CCN(Cc3ccc4c(c3)OCO4)CC2)c2ccccc2n1C (centres undefined)	Lmaj promast 100.1
Cc1onc(-c2c(F)cccc2Cl)c1C(N)=S	none (no result: HCT116 bCat-KO, PTEN del growth)
CN(C)c1ccc(NC2=C(Cl)C(=O)c3ccccc3C2=O)cc1	HCT116 bCat-KO 1.6, PTEN del growth 1.5
COCc1cc(C(C)=O)ccc1OCC(=O)Nc1ccc(NC(C)=O)cc1	none (no result: HCT116 bCat-KO, PTEN del growth)
CCN(C(=O)CSc1nnc(Nc2ccccc2)s1)C1CCS(=O)(=O)C1 (centres undefined)	Autophagy HCS active, Lmaj promast 58 (no result: HCT116 bCat-KO, PTEN del growth)
O=C(c1cc(-c2ccccc2)nc2ccccc12)N1CCc2ccccc2C1	Lmaj promast 57.7
COc1cccc(N2C(=O)CC(NNc3nc4ccccc4s3)C2=O)c1 (centres undefined)	none (no result: Autophagy HCS, Lmaj promast, HCT116 bCat-KO, PTEN del growth)
O=C(NCc1ccc(F)cc1)c1ccc(N2CCc3ccccc32)c([N+](=O)[O-])c1	Lmaj promast 92
COc1ccc(-c2cc(-c3ccc(OC)cc3)nc(-c3ccc4c(c3)NC(=O)CO4)c2)cc1	Autophagy HCS active, HCT116 bCat-KO 2.7, PTEN del growth 2.4
CC1(C)CC(=O)C2=C(C1)OC(N)=C(C#N)C2c1cn(-c2ccccc2)nc1-c1ccc(F)cc1 (centres undefined)	Autophagy HCS active, Lmaj promast 66.5
COc1cccc(C(c2nnnn2Cc2ccccc2)N2CCN(C(=O)c3ccco3)CC2)c1OC (centres undefined)	Lmaj promast 79
Cc1ccc(S(=O)(=O)N2CCN(S(=O)(=O)N3CCCCCC3)CC2)cc1	none (no result: HCT116 bCat-KO, PTEN del growth)
C=CC[n+]1c(/C=C2\C=Cc3cc(C)ccc3N2CC)ccc2ccccc21	Lmaj promast 100 (no result: HCT116 bCat-KO, PTEN del growth)
O=C(CC(O)(c1ccccc1)C(F)(F)C(F)F)c1cccs1 (centres undefined)	none
COc1cccc(C(c2nnnn2Cc2ccco2)N2CCN(c3cccc(C)c3C)CC2)c1OC (centres undefined)	Lmaj promast 58
Cc1nc2oc(C(=O)c3ccc(Br)cc3)c(N)c2c2c1COC(C)(C)C2	Autophagy HCS active
COC(=O)c1ccc2c(c1)C(C)(C)C(/C=C/c1ccccc1O)=[N+]2C	Lmaj promast 101, HCT116 bCat-KO 2.4, PTEN del growth 1.8
CCOC(=O)c1ccc(NC(=O)CN2CCN(c3ccccc3)CC2)cc1	Lmaj promast 92.4
